MrgX1 antag: human MrgX1 receptor antagonism, primary screen; MRGX1-HEK293 calcium flux, Fluo-4, BAM8-22 antagonism; stronger effect = lower value; Q96LB2; B-score at 10 µM; hit rate 1.3% among 310,000;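 active = calcium-response B-score plate-corrected more than 3 library SD below zero, starting fluorescence within 5 deviations, no agonist response on first addition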;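 also: peak minus trough fluorescence over baseline after final BAM8-22 challenge near maximal dose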
Target sequence (Q96LB2 whole entry, looked up): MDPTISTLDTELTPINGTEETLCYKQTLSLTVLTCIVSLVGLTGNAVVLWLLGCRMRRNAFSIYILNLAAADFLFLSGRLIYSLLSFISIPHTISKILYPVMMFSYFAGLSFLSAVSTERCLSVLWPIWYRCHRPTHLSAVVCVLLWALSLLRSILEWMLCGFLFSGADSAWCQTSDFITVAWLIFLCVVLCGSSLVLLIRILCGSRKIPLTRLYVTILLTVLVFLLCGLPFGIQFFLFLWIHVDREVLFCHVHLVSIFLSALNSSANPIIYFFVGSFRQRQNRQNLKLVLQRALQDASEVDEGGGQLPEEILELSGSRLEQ
RGS4 block: human RGS4 inhibition; hit rate 0.45% among 310,000; B-score at 10 µM; HEK293 M3R/RGS4 inducible, Fluo-4 calcium flux; stronger effect = higher value; triggered by carbachol at its EC20;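 active = B-score, a plate-corrected calcium signal, over three deviations above library mean, with baseline fluorescence within five deviations of library mean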;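 also: RGS4 expression induced by doxycycline in cells with stable M3 receptor; B-score is computed from the integrated fluorescence ratio over baseline after carbachol; higher B-score means a larger calcium signal and so more RGS4 inhibition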
Target sequence (P49798 whole entry, looked up): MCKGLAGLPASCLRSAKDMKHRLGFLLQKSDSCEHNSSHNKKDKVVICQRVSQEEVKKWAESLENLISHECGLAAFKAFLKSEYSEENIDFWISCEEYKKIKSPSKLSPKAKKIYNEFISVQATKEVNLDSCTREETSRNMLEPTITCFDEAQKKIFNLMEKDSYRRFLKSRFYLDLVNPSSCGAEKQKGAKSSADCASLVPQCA
RGS4 pot: RGS4 potentiation or activation | HEK293 M3R/inducible RGS4, carbachol calcium flux Fluo4; stronger effect = lower value | B-score at 10 µM | hit rate 0.92% among 310,000;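 active = B-score of the integrated calcium signal more than 4 SD below the library mean, with starting fluorescence not abnormally high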;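 also: negative B-score means reduced calcium response which marks RGS4 activation or potentiation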
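test system = HEK293 cells with stable M3R and inducible RGS4 | schedule = recording 10 s baseline at 1 Hz, 100 s post-agonist | technique = Fluo4-AM (2 µM) calcium-flux fluorescence, kinetic read | measure = Agonist-evoked peak-minus-minimum fluorescence over baseline, integrated ratio, B score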
MrgX1 ag: activates human MrgX1 receptor signaling | Q96LB2 | MrgX1-HEK293 cells, Fluo-4 calcium fluorescence, agonist mode; stronger effect = higher value | B-score at 10 µM | hit rate 0.44% among 310,000 | AID 588627;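 active = calcium response B-score plate-corrected fluorescence ratio at least 3 library SD, with starting fluorescence B-score inside 5 SD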
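Material – MrgX1-expressing HEK293 cells · Input – 15,000 cells seeded per well · Dosing – compound as first of three additions · Times – overnight seeding, then 1 h dark dye loading · Measured by – kinetic Fluo-4 NW fluorescence of intracellular calcium · Read-out – B-scored fluorescence response ratio · Benchmarks – positive and negative control wells on each plate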
MrgX1 PAM: allosterically activates human MrgX1 receptor signaling; hit rate 0.63% among 310,000; MrgX1-HEK293, Fluo-4 calcium flux, FDSS; stronger effect = higher value; Q96LB2; B-score at 10 µM;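 active = plate-corrected calcium response at least 3 library SD above typical, normal starting fluorescence, not activating the receptor alone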;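 also: compound read alongside a low EC10 to EC30 dose of BAM8-22 agonist; peak minus trough fluorescence over baseline measured at the second addition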
MrgX1 allo conf: confirmation of human MrgX1 receptor positive allosteric modulators; shares compounds with MrgX1 PAM; hit rate 13% among 1,200; MrgX1-HEK293, Fluo-4 calcium fluorescence, FDSS; activation (ratio percentage), % at 10 µM;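 active = ratio at least 3 SD above the weak peptide control, stable starting fluorescence, no direct agonism earlier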;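 also: compound followed by low BAM8-22 agonist challenge near EC20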
HEK293 Ca flux: counter-screen for MrgX1 antagonists: effect in parental HEK293 cells | shares compounds with MrgX1 antag | Fluo-4 calcium fluorescence, FDSS | fluorescence ratio F(max-min)/F0 at 10 µM | hit rate 2% among 4,000;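 active = duplicate-averaged calcium fluorescence ratio at least three times the standard deviation of buffer wells, a nonspecific response in parental cells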
HEK293 Ca counter: activity in parental HEK293 cells without MrgX1 | fluorescence ratio F(max-min)/F0 at 10 µM | hit rate 0.4% among 4,000 | AID 624114 | shares compounds with MrgX1 antag | parental HEK293 calcium flux, Fluo-4 fluorescence ratio; stronger effect = higher value;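 active = calcium fluorescence ratio, averaged over duplicates, at least 3 SD of the buffer-well ratio, meaning a nonspecific response in receptor-free cells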;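 also: untransfected parental HEK293 lacking MrgX1 used as counterscreen for MrgX1 allosteric activators; fluorescence change taken during the second addition on a kinetic imager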
HEK293 Ca cntr2: MrgX1 activator counter-screen hit in parental HEK293 cells | shares compounds with MrgX1 antag | Fluo-4 calcium fluorescence (FDSS); stronger effect = higher value | fluorescence ratio F(max-min)/F0 at 10 µM | hit rate 8.7% among 4,000 | AID 624115;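 active = calcium fluorescence ratio at least three times the spread of buffer wells, meaning a non-specific response in parental cells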
The depositor's hits bear a star; i = inactive; nt = no result shown. Shown are actives, neighbours in structure and some others; about 3.5% of the full set was active somewhere.

SMILES	MrgX1 antag	RGS4 block	RGS4 pot	MrgX1 ag	MrgX1 PAM	MrgX1 allo conf	HEK293 Ca flux	HEK293 Ca counter	HEK293 Ca cntr2
CCCSc1nnc(N2C(=O)CC(c3ccsc3)C3=C2CCCC3=O)s1 (stereo not drawn)	i	i	i	i	8.8*	i	i	i	i
CCOC(=O)c1c(C)nc2c(c1-c1ccccc1)C(=O)c1ccccc1-2	i	i	i	i	9.3*	i	i	i	i
CCOc1c(OC)ccc2c3c(c(=O)oc12)CCCC3	i	i	i	i	i	nt	nt	nt	nt
COC(=O)C1Cc2ccccc2CN1C(=O)CCl (stereo not drawn)	i	i	i	i	8.1*	i	i	i	i
CCOc1ccccc1N(CC(=O)NC1CCCCC1)S(=O)(=O)c1ccc(C)cc1	i	i	i	i	9.2*	i	i	i	i
Cc1c(NC(=O)c2n[nH]c(=O)c3ccccc23)c(=O)n(-c2ccccc2)n1C	i	i	i	i	i	nt	nt	nt	nt
CCC(c1nnnn1CCc1ccccc1)N1CCN(c2ccc(OC)cc2)CC1 (stereo not drawn)	i	i	i	i	7.7*	i	i	i	i
CCOC(=O)c1c(NC(=O)CSc2nnc(-c3ccccc3)n2CC)sc(C(C)=O)c1C	i	i	i	i	i	nt	nt	nt	nt
COCc1ccc(C(=O)N2CCCC(C(=O)c3cccc(C(F)(F)F)c3)C2)o1 (stereo not drawn)	i	i	i	i	32*	i	i	i	i
Cc1c(C)n2c(SCC(=O)NCc3ccc4c(c3)OCO4)nnc2[nH]c1=O	i	i	i	i	i	nt	nt	nt	nt
CCc1cc2cc(C)ccc2nc1SCC(=O)N1CCN(C(=O)c2ccco2)CC1	i	nt	nt	i	11*	i	i	i	i
CC(=O)N1CCOc2ccc(S(=O)(=O)NC(C)c3ccccc3)cc21 (stereo not drawn)	i	i	i	i	i	nt	nt	nt	nt
CCOc1cc(/C=C2/C(=N)N3C(=NC2=O)SN=C3S(=O)(=O)C(C)C)ccc1OC(=O)c1ccco1	i	i	i	i	37*	41%*	i	i	48*
Cc1ccc(-c2cc(N)n(-c3ccc(C)cc3)n2)cc1	i	i	i	i	7.2*	i	i	i	i
Cc1ccc(-c2csc3ncnc(NCCC(=O)O)c23)cc1C	i	i	i	i	6.7*	i	i	i	i
Cc1[nH]c(=S)sc1Cc1ccc(F)cc1	i	i	i	i	i	nt	nt	nt	nt
CCOC(=O)C1=C(C)N=c2s/c(=C/c3cccc(OCC(=O)O)c3)c(=O)n2C1c1ccc(F)cc1 (stereo not drawn)	i	i	i	i	i	nt	nt	nt	nt
COC(=O)C(NC(C)=O)(Nc1nc2c(C)cc(C)cc2s1)C(F)(F)F (stereo not drawn)	i	i	i	i	17*	i	i	i	i
O=S(=O)(NC(=S)NC1CCCCC1)c1ccc(Br)cc1	i	i	i	i	28*	25%*	i	i	i
COc1ccc(C(=O)NNC(=S)NC(=O)c2cccnc2)cc1	i	i	i	i	i	nt	nt	nt	nt
N=c1c2c(-c3ccccc3)c(-c3ccccc3)n(Cc3ccco3)c2ncn1CCCn1ccnc1	i	i	i	i	i	nt	nt	nt	nt
Clc1ccc(CSc2cc3c(nn2)-c2ccccc2CC3)cc1	i	i	i	i	8*	i	i	48*	i
O=C(NCc1cccnc1)C(=O)NCC1OCCN1S(=O)(=O)c1cc(F)ccc1F (stereo not drawn)	i	i	i	i	16*	i	i	i	i
O=C(CN1CCC(O)(c2cccc(F)c2)CC1)NCCc1c[nH]c2ccccc12	i	i	i	i	7.6*	i	i	i	i
C=CCn1c(Oc2ccc(C=O)cc2OCC)nc2c1c(=O)n(C)c(=O)n2C	i	i	i	i	i	nt	nt	nt	nt
SMILES	MrgX1 antag	RGS4 block	RGS4 pot	MrgX1 ag	MrgX1 PAM	MrgX1 allo conf	HEK293 Ca flux	HEK293 Ca counter	HEK293 Ca cntr2
C/C(=N\N=C1\NC(=O)C(CC(=O)NCc2ccccc2)S1)C(C)C (stereo not drawn)	i	i	i	i	i	nt	nt	nt	nt
Oc1c(Br)cc(Br)cc1C=NCc1ccccc1	i	i	i	i	i	nt	nt	nt	nt
C=C(C)CNC(=S)Nc1cccc(S(=O)(=O)NC2=NCCC2)c1	i	i	i	i	11*	i	i	i	i
O=S(=O)(c1ccc2c(c1)OCCO2)N1CCC(O)(c2ccc(Cl)cc2)CC1	i	i	i	i	i	nt	nt	nt	nt
Nc1sc2c(c1C(=O)NC1CCS(=O)(=O)C1)CCC2 (stereo not drawn)	i	i	i	i	i	nt	nt	nt	nt
O=C(Nc1cccc(-c2cn3ccccc3n2)c1)c1ccccc1	i	i	i	i	6.8*	8.4%*	i	i	i
O=S(=O)(c1ccccc1Br)N1CCN(c2ncccn2)CC1	i	i	i	i	6.7*	i	i	i	i
O=C(NCc1ccc(Cl)s1)C1CCC(=O)N(CCc2cccc(F)c2)C1 (stereo not drawn)	i	i	i	i	i	nt	nt	nt	nt
COC(=O)c1c(N2C(=O)Nc3ccccc3N2O)sc2c1CCCC2	i	i	i	i	i	nt	nt	nt	nt
CCN(CC)S(=O)(=O)c1ccc2[nH]c(=O)[nH]c2c1	i	i	i	i	i	nt	nt	nt	nt
Cc1nc2c(C#N)cnn2c2c1CCN2CC1CCCO1 (stereo not drawn)	i	i	i	i	7.2*	i	i	i	i
CCOc1cccc(CN2CCCC(C(=O)Nc3cccc(-n4cccn4)c3)C2)c1 (stereo not drawn)	i	i	i	i	i	nt	nt	nt	nt
CC(=O)NCCNC(=O)C1CCC(CNc2nc(=S)[nH]c3ccccc23)CC1 (stereo not drawn)	i	i	i	i	i	nt	nt	nt	nt
COc1cc(OC)c(C(=O)NCCCn2ccnc2)cc1OC	i	i	i	i	6.5*	i	i	i	i

High-throughput results: PubChem, Johns Hopkins Ion Channel Center
